Laboratory results: ChEMBL document CHEMBL1155278, “3,4-Diaryl-isoxazoles and -imidazoles as potent dual inhibitors of p38alpha mitogen activated protein kinase and casein kinase 1delta” (J Med Chem, 2009)

Legend:
[1] = Selectivity ratio of IC50 for recombinant CK1epsilon to IC50 for GST-fused rat CK1delta
[2] = target: T1, Serine/threonine-protein kinase 3 (Homo sapiens) (UniProt Q13188); test: Inhibition of MST2 assessed as residual activity at 0.1 uM by Cherenkov counting relative to control in presence of 20 uM ATP
T1 sequence (whole entry): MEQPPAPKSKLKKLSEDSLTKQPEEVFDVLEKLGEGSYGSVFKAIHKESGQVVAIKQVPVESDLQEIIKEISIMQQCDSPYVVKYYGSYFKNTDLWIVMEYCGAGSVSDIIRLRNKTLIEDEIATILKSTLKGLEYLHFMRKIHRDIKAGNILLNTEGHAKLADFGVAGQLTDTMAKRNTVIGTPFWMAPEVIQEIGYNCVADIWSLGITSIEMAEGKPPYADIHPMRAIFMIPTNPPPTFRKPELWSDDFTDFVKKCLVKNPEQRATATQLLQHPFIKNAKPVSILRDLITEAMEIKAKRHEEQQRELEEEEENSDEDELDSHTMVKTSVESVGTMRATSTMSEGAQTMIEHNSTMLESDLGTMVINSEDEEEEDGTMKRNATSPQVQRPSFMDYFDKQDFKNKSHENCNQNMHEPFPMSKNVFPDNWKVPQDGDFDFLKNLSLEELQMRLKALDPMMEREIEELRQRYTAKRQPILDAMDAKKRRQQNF
Method in brief: (§1)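 Single-concentration selectivity screen at 0.1 μM against a panel of 76 protein kinases. Each kinase was run at an ATP level approximating its Km for ATP. Output is mean residual activity as % of the control assay without compound, n = 3 ± SD.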

[3] = target: RAC-beta serine/threonine-protein kinase (Homo sapiens) (UniProt P31751); test: Inhibition of PKBbeta assessed as residual activity at 0.1 uM by Cherenkov counting relative to control in presence of 50 uM ATP
Chain of RAC-beta serine/threonine-protein kinase (Homo sapiens) (P31751 whole entry): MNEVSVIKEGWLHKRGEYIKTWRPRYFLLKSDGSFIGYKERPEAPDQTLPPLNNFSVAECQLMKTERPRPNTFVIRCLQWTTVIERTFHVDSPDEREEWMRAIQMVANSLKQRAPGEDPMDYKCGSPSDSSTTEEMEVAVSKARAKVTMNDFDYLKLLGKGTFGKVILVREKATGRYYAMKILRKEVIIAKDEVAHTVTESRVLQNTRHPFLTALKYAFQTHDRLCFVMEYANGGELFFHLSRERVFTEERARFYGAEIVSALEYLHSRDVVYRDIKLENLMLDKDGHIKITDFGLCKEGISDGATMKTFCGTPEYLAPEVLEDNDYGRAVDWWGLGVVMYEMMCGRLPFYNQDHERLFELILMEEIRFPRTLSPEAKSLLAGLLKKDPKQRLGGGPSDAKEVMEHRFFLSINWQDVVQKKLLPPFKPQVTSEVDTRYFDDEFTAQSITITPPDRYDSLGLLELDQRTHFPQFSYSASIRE
Method in brief: (§2)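 Single-concentration screen at 0.1 μM in a 76-kinase panel. ATP for each kinase was set near its Km for ATP. Residual activity is given as a percentage of control assays without compound, mean of n = 3 ± SD.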

[4] = target: T2, MAP kinase-activated protein kinase 5 (Homo sapiens) (UniProt Q8IW41); test: Inhibition of PRAK assessed as residual activity at 0.1 uM by Cherenkov counting relative to control in presence of 20 uM ATP; method in brief: as §2
T2 sequence (whole entry): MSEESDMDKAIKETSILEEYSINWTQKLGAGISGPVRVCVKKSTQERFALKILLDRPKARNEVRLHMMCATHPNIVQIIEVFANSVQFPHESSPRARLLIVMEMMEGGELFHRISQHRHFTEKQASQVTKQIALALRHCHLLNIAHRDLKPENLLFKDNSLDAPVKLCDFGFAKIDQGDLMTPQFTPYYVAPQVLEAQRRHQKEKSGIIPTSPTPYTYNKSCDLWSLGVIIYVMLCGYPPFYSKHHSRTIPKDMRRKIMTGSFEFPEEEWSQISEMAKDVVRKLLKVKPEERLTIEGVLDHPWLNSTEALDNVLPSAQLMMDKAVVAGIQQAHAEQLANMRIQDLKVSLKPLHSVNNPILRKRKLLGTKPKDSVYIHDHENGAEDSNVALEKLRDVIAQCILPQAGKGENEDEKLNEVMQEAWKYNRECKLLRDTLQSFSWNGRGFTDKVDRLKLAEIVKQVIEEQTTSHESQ

[5] = target: Serine/threonine-protein kinase PAK 5 (Homo sapiens) (UniProt Q9P286); test: Inhibition of PAK5 assessed as residual activity at 0.1 uM by Cherenkov counting relative to control in presence of 20 uM ATP; method in brief: as §1
Chain of Serine/threonine-protein kinase PAK 5 (Homo sapiens) (Q9P286 whole entry, looked up): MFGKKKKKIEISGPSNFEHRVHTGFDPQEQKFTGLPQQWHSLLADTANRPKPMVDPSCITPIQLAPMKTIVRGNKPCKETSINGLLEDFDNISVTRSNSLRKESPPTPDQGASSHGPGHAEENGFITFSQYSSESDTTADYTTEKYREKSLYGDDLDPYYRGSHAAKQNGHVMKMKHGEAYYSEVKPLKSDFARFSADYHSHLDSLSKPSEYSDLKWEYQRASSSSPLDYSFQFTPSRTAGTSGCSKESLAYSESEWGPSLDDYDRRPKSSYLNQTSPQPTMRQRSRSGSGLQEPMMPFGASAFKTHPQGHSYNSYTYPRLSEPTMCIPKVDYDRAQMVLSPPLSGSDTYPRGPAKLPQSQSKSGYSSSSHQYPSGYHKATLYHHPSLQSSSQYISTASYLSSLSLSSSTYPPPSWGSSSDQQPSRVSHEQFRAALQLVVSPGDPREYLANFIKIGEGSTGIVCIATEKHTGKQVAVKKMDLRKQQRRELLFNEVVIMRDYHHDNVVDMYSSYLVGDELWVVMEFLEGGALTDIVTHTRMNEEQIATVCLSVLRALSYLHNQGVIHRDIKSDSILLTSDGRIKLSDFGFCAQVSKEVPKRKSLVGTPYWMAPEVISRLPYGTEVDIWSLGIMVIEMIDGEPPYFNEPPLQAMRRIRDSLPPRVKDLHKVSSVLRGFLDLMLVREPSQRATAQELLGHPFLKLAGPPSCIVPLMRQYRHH

[6] = target: Serine/threonine-protein kinase PLK1 (Homo sapiens) (UniProt P53350); test: Inhibition of PLK1 assessed as residual activity at 0.1 uM by Cherenkov counting relative to control in presence of 5 uM ATP; method in brief: as §2
Chain of Serine/threonine-protein kinase PLK1 (Homo sapiens) (P53350 whole entry): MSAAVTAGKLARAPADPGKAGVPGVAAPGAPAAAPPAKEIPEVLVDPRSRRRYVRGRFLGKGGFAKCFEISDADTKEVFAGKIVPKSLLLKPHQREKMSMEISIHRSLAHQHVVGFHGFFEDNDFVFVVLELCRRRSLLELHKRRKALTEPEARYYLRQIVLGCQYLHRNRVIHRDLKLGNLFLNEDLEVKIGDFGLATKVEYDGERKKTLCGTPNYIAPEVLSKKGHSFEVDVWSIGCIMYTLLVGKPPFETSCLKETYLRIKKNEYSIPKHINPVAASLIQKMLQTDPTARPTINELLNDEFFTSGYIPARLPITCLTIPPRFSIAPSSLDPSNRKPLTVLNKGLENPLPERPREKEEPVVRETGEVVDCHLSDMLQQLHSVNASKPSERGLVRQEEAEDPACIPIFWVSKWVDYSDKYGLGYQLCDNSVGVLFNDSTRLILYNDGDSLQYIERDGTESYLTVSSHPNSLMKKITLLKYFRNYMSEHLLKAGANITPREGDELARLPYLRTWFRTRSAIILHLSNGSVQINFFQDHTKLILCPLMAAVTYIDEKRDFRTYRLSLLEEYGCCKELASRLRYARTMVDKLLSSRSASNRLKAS

[7] = target: Mitogen-activated protein kinase 13 (Homo sapiens) (UniProt O15264); test: Inhibition of p38delta assessed as residual activity at 0.1 uM by Cherenkov counting relative to control; method in brief: as §2
Chain of Mitogen-activated protein kinase 13 (Homo sapiens) (O15264 whole entry): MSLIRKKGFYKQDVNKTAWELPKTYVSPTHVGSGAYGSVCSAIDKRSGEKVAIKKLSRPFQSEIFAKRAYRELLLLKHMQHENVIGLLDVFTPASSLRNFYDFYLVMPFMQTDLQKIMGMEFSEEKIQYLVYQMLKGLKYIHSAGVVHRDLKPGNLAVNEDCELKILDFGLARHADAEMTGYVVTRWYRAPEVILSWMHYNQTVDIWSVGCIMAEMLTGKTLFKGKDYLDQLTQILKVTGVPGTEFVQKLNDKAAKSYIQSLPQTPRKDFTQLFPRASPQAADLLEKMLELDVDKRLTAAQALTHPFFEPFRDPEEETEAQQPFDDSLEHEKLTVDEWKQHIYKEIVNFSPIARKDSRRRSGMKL

[8] = target: T3, Protein kinase C zeta type (Homo sapiens) (UniProt Q05513); test: Inhibition of PKCzeta assessed as residual activity at 0.1 uM by Cherenkov counting relative to control in presence of 5 uM ATP; method in brief: as §2
T3 sequence (whole entry): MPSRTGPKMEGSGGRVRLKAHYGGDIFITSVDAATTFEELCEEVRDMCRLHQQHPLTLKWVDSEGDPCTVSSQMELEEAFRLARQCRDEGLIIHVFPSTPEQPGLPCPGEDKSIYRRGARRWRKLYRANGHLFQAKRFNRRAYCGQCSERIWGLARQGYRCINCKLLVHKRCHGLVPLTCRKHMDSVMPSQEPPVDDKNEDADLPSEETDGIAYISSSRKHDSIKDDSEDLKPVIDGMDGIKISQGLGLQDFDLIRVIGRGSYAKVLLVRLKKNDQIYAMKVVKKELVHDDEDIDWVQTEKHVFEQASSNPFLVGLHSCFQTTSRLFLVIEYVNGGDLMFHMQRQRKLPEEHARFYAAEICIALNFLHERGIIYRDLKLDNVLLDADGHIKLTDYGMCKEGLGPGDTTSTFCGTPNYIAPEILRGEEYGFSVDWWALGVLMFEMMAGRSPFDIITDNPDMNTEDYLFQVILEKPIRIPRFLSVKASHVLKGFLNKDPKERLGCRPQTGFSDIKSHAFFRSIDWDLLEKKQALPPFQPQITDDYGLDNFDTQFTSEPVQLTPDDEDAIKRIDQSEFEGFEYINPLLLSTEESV

[9] = target: Serine/threonine-protein kinase pim-2 (Homo sapiens) (UniProt Q9P1W9); test: Inhibition of PIM2 assessed as residual activity at 10 uM by Cherenkov counting relative to control in presence of 5 uM ATP
Chain of Serine/threonine-protein kinase pim-2 (Homo sapiens) (Q9P1W9 whole entry, looked up): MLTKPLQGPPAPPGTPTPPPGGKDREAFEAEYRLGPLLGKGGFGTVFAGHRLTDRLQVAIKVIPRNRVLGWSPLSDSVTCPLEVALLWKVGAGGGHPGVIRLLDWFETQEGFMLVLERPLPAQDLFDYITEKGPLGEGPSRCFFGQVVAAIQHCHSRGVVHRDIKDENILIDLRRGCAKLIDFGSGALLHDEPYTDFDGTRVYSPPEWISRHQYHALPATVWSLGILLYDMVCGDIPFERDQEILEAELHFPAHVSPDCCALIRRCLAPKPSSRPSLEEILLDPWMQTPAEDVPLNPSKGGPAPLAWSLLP

[10] = target: T4, Serine/threonine-protein kinase Nek2 (Homo sapiens) (UniProt P51955); test: Inhibition of NEK2a assessed as residual activity at 10 uM by Cherenkov counting relative to control in presence of 50 uM ATP
T4 sequence (whole entry): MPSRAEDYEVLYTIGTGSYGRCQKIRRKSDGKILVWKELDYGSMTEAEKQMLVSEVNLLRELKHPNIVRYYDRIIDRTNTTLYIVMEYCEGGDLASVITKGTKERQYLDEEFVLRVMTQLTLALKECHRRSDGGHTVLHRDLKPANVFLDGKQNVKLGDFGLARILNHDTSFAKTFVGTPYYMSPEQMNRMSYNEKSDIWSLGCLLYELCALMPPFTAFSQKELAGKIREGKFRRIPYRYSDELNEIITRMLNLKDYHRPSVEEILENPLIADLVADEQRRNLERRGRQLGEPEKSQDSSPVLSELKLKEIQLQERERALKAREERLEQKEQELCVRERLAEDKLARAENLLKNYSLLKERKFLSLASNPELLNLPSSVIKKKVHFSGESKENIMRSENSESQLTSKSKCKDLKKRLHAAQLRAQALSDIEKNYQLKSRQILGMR

| Ratio IC50 [1] | Activity [2] [%] | Activity [3] [%] | Activity [4] [%] | Activity [5] [%] | Activity [6] [%] | Activity [7] [%] | Activity [8] [%] | Activity [9] [%] | Activity [10] [%] | SMILES |
| --- | --- | --- | --- | --- | --- | --- | --- | --- | --- | --- |
| 15 | 97 | 98 | 83 | 94 | 97 | 90 | 79 | – | – | COc1ccc(/C=C/C(=O)Nc2cc(-c3[nH]c(SC)nc3-c3ccc(F)cc3)ccn2)c(OC)c1 |
| 41 | 112 | 100 | 101 | 105 | 110 | 100 | 83 | – | – | COc1ccc(/C=C/C(=O)Nc2cc(-c3[nH]c([S+](C)[O-])nc3-c3ccc(F)cc3)ccn2)c(OC)c1 (stereo not given) |
| – | – | – | – | – | – | – | – | 96 | 96 | CC(C)c1noc(-c2ccc(F)cc2)c1-c1ccncc1 |
| – | – | – | – | – | – | – | – | 105 | 98 | CC(C)c1onc(-c2ccc(F)cc2)c1-c1ccncc1 |
